65 compounds from ChEMBL document CHEMBL5523695, “Discovery of small molecule benzothiazole and indole derivatives tackling tau 2N4R and α-synuclein fibrils” (Bioorg Med Chem, 2024) can be followed below.

Each structure is given as a SMILES string. Activity calls are given as the source filed them. The rule behind the calls is not given here.

For the first test, the target named is Alpha-synuclein (Homo sapiens) (UniProt P37840). In words: Inhibition of recombinant alpha-Synuclein (unknown origin) aggregation assessed as reduction in fluorescence intensity by measuring residual activity at 100 uM measured every 20 mins for 40 to 70 hrs by Thioflavin T based fluorescence analysis relative to control. Particulars: time 40-70 hrs. A digest of the protocol: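 Recombinant α-syn (2 μM final) in 10 mM PBS pH 7.4 with 0.5 mM SDS and 300 mM NaCl. Compound at 100 μM final, ThT 20 μM, one borosilicate bead per well. Read at 37 °C every 20 min after 10 s shaking, ex 440/em 485 nm, for 40–70 h. Background was ThT plus 0.25 % DMSO without protein. Plateau fluorescence expressed as % of control, triplicates, mean ± SEM.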
`COc1cccc2sc(NC(=O)Nc3ccc(F)cc3)nc12`: the Activity is 145%.
The same measure, in the same setting: the result for `COc1cccc2sc(NS(=O)(=O)c3ccccc3I)nc12` reads 5.8%; that for `O=[N+]([O-])c1ccc(S(=O)(=O)Nc2ccc3[nH]ccc3c2)cc1`, 97.6%.
Take `O=S(=O)(Nc1cccc2[nH]ccc12)c1ccccc1I`: the Activity was 74.8%.
With `COc1cccc2sc(NC(=O)c3cccs3)nc12`, the Activity is 86.6%.
Take `COc1cccc2sc(NC(=O)c3ccccc3I)nc12`: the Activity was 137%.
On the same count and under the same terms, the result for `COc1cccc2sc(NC(=O)c3cccc([N+](=O)[O-])c3)nc12` reads 48.1%; that for `O=C(Nc1ccc2cc[nH]c2c1)Nc1ccccc1I`, 83.4%; that for `COc1cccc2sc(NC(=O)c3cccc(C(F)(F)F)c3)nc12`, 84.7%.
Same read-out and setting: in the case of `O=[N+]([O-])c1ccc(S(=O)(=O)Nc2cccc3[nH]ccc23)cc1` it was 83.9%; in that of `COc1cccc2sc(NS(=O)(=O)c3ccccc3Cl)nc12`, 19.3%; in that of `COc1cccc2sc(NS(=O)(=O)c3ccc(F)cc3F)nc12`, 87.9%.
The same measure, in the same setting: in the case of `COc1cccc2sc(NC(=O)Nc3cccc([N+](=O)[O-])c3)nc12` it was 78.1%.
`COc1ccccc1S(=O)(=O)Nc1nc2c(OC)cccc2s1`: the Activity is 79.3%.
With `COc1cccc2sc(NC(=O)Nc3cccc(C(F)(F)F)c3)nc12`, the Activity was more than 200%.
`O=C(Nc1ccccc1I)Nc1cccc2[nH]ccc12`: the Activity came to 38.3%.
Turning to `COc1cccc2sc(NC(=O)c3ccc(F)cc3F)nc12`, the Activity was 128%.
On to `COc1cccc2sc(NC(=O)c3ccc(Br)cc3)nc12`, for which the Activity is more than 200%.
Same read-out and setting: the result for `COc1cccc2sc(NS(=O)(=O)c3cc(Cl)cc(Cl)c3)nc12` reads 39.3%; that for `COc1cccc2sc(NC(=O)Nc3ccc(F)cc3F)nc12`, 184%; that for `COc1ccccc1C(=O)Nc1nc2c(OC)cccc2s1`, 182%.
Same read-out and setting: in the case of `COc1cccc2sc(NC(=O)c3ccc(Cl)cc3)nc12` it was 116%; in that of `COc1cccc2sc(NC(=O)c3ccc([N+](=O)[O-])cc3)nc12`, 45.4%.
For `COc1cccc2sc(NC(=O)c3ccccc3C)nc12`, the Activity was found to be 137%.
Consider `COc1cccc2sc(NC(=O)Nc3ccc([N+](=O)[O-])cc3)nc12`, for which the Activity was 79%.
On the same count and under the same terms, the result for `COc1cccc2sc(NC(=O)Nc3ccccc3I)nc12` reads 125%; that for `COc1cccc2sc(NC(=O)c3ccccc3Cl)nc12`, 262%.
For `COc1cccc2sc(NC(=O)c3ccc(F)cc3)nc12`, the Activity turned out to be 103%.
Still for that read-out and setting: the result for `COc1cccc2sc(NS(=O)(=O)c3cccs3)nc12` reads 41.6%; that for `COc1cccc2sc(NS(=O)(=O)c3ccccc3C)nc12`, 32.7%; that for `COc1cccc2sc(NC(=O)Nc3ccc(Br)cc3)nc12`, 170%.
The same measure, in the same setting: in the case of `COc1cccc2sc(NC(=O)c3ccccc3[N+](=O)[O-])nc12` it was 102%.
On the same count and under the same terms, the result for `COc1cccc2sc(NC(=O)c3ccccc3)nc12` reads 107%; that for `O=C(Nc1ccc2[nH]ccc2c1)Nc1ccccc1I`, 40.3%; that for `COc1cccc2sc(NS(=O)(=O)c3ccc(I)cc3)nc12`, 42.8%.
Consider `COc1cccc2sc(NC(=O)Nc3ccccc3F)nc12`, for which the Activity is more than 200%.
On the same count and under the same terms, in the case of `COc1cccc2sc(NC(=O)c3ccc(C(F)(F)F)cc3)nc12` it was 116%; in that of `O=S(=O)(Nc1ccc2[nH]ccc2c1)c1ccccc1I`, 59.7%.
Same read-out and setting: the result for `COc1cccc2sc(NC(=O)c3ccc(I)cc3)nc12` reads more than 200%; that for `COc1cccc2sc(NC(=O)Nc3cccs3)nc12`, 41.6%; that for `COc1cccc2sc(NS(=O)(=O)c3ccc(F)cc3)nc12`, 70.4%.
On the same count and under the same terms, in the case of `COc1cccc2sc(NC(=O)Nc3ccc(Cl)cc3)nc12` it was 173%; in that of `COc1cccc2sc(NC(=O)c3ccc(C#N)cc3)nc12`, 128%; in that of `COc1cccc2sc(NS(=O)(=O)c3ccc([N+](=O)[O-])cc3)nc12`, 9.5%.
Turning to `COc1cccc2sc(NS(=O)(=O)c3cccc(C(F)(F)F)c3)nc12`, the Activity amounted to 56%.
On the same count and under the same terms, in the case of `COc1cccc2sc(NS(=O)(=O)c3ccc(C#N)cc3)nc12` it was 46.1%; in that of `COc1cccc2sc(NS(=O)(=O)c3ccc(C(F)(F)F)cc3)nc12`, 53.8%; in that of `O=S(=O)(Nc1ccc2cc[nH]c2c1)c1ccccc1I`, 104%.
As for `COc1cccc2sc(NC(=O)Nc3cc(Cl)cc(Cl)c3)nc12`, the Activity is more than 200%.
Take `COc1cccc2sc(NS(=O)(=O)c3cccc([N+](=O)[O-])c3)nc12`: the Activity stood at 40.1%.
On the same count and under the same terms, the result for `COc1cccc2sc(NC(=O)Nc3ccccc3)nc12` reads 130%; that for `COc1cccc2sc(NS(=O)(=O)c3ccccc3[N+](=O)[O-])nc12`, 41%.
Same read-out and setting: the result for `O=[N+]([O-])c1ccc(S(=O)(=O)Nc2ccc3cc[nH]c3c2)cc1` reads 63.5%.
The same measure, in the same setting: the result for `COc1cccc2sc(NC(=O)c3ccccc3F)nc12` reads 98.7%; that for `COc1ccccc1NC(=O)Nc1nc2c(OC)cccc2s1`, 199%.
With `COc1cccc2sc(NC(=O)Nc3ccc(C(F)(F)F)cc3)nc12`, the Activity was 94.8%.
Still for that read-out and setting: the result for `COc1cccc2sc(NC(=O)c3cc(Cl)cc(Cl)c3)nc12` reads 95.4%; that for `COc1cccc2sc(NS(=O)(=O)c3ccc(Br)cc3)nc12`, 43.1%.
`COc1cccc2sc(NC(=O)Nc3ccc(C#N)cc3)nc12`: the Activity was more than 200%.
Regarding `COc1cccc2sc(NS(=O)(=O)c3ccccc3)nc12`, the Activity was 74.6%.
Turning to `COc1cccc2sc(NC(=O)Nc3ccc(I)cc3)nc12`, the Activity came to 141%.
Still for that read-out and setting: in the case of `COc1cccc2sc(NC(=O)Nc3ccccc3[N+](=O)[O-])nc12` it was 64.4%; in that of `COc1cccc2sc(NS(=O)(=O)c3ccccc3F)nc12`, 64.9%.
Still for that read-out and setting: in the case of `COc1cccc2sc(NS(=O)(=O)c3ccc(Cl)cc3)nc12` it was 40.3%; in that of `COc1cccc2sc(NC(=O)Nc3ccccc3C)nc12`, 148%.

The next test shares this target. The test is described as follows: Inhibition of recombinant alpha-Synuclein (unknown origin) aggregation assessed as reduction in oligomer formation at compound-protein ratio of 1:0.6 incubated for 10 mins in presence of 53W light exposure for 1 sec by PICUP assay.
Conditions: not given
A digest of the protocol: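 α-Syn (60 μM) in 10 mM phosphate buffer was cross-linked with Ru(bpy)3 (300 μM) and ammonium persulfate (6 mM), compound at 50, 100 or 200 μM. Light from a 53 W incandescent bulb for 1 s. Laemmli/2-mercaptoethanol added, then 95 °C for 10 min. Samples run on 16 % SDS-PAGE with Coomassie stain; oligomer bands at 35–40 kDa assessed. Controls lacked light or Ru(bpy)3.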
`COc1cccc2sc(NS(=O)(=O)c3ccccc3I)nc12`: the inhibition result was “inactive”.
On the same count and under the same terms, the result for `COc1cccc2sc(NS(=O)(=O)c3ccc([N+](=O)[O-])cc3)nc12` reads “inactive”.
